{"source": "ChEMBL document CHEMBL4619773", "about": "“Chemoreactive-Inspired Discovery of Influenza A Virus Dual Inhibitor to Block Hemagglutinin-Mediated Adsorption and Membrane Fusion” (J Med Chem, 2020)", "key": {"Influenza A virus [1]": {"test_system": "Influenza A virus", "test": "Antiviral activity against Influenza A virus (A/Puerto Rico/8/1934(H1N1)) infected in Kunming mouse assessed as decrease in lung IL6 level at 10 mg/kg/day, po starting 4 hrs after viral challenge and continued for 4 days by ELISA", "type": "functional, organism-based", "procedure,_shortened": "(§1)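 Four-week-old female Kunming mice received PR8 intranasally (500 PFU/mouse in 40 µL PBS) and were then dosed once daily orally or intranasally. Lungs were collected on day 4, and TNF-α and IL-6 in lung tissue were measured by ELISA.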"}, "Influenza A virus [2]": {"test_system": "Influenza A virus", "test": "Antiviral activity against Influenza A virus (A/Puerto Rico/8/1934(H1N1)) infected in Kunming mouse assessed as decrease in lung TNFalpha level at 10 mg/kg/day, po starting 4 hrs after viral challenge and continued for 4 days by ELISA", "type": "functional, organism-based", "procedure,_shortened": "as §1"}, "Influenza A virus [3]": {"test_system": "Influenza A virus", "test": "Antiviral activity against Influenza A virus (A/Puerto Rico/8/1934(H1N1)) infected in Kunming mouse assessed as mouse survival at 10 mg/kg/day, po starting 4 hrs after viral challenge and continued for 7 days by plaque assay", "type": "functional", "procedure,_shortened": "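Groups of 10 female Kunming mice were infected intranasally with PR8 (1000 PFU/mouse) on day 0 and dosed once daily for seven days. Weight and clinical signs were recorded daily. Mice losing more than 25% of pre-infection weight were scored dead and euthanized; survivors were killed on day 14.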"}, "Influenza A virus [4]": {"test_system": "Influenza A virus", "test": "Antiviral activity against Influenza A virus (A/Puerto Rico/8/1934(H1N1)) infected in MDCK cells assessed as inhibition of virus-induced cytopathic effect incubated for 48 hrs by crystal violet staining based assay", "type": "functional, organism-based", "procedure,_shortened": "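MDCK cells were infected at MOI 0.1, the inoculum was removed, and compounds were added in triplicate. After 48 h the cells were fixed in 4% formaldehyde (20 min, RT) and stained with 0.1% crystal violet (30 min). Dye was solubilized in methanol and read at 570 nm.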"}, "[5]": {"test": "Selectivity index, ratio of CC50 for cytotoxicity in dog MDCK cells assessed as reduction in cell viability incubated for 48 hrs by crystal violet staining based assay to […] in dog MDCK cells assessed as reduction in cell viability incubated for 48 hrs by crystal violet staining based assay"}, "[6]": {"test": "Cytotoxicity in dog MDCK cells assessed as reduction in cell viability incubated for 48 hrs by crystal violet staining based assay", "parameters": "species or system Canis lupus familiaris"}, "[7]": {"test_system": "Influenza A virus (A/Aichi/2/1968(H3N2))", "test": "Binding affinity to Influenza A virus (A/Aichi/2/1968(H3N2)) Hemagglutinin at 1.5625 to 50 uM by SPR assay", "procedure,_shortened": "(§2)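 HA protein was immobilized on CM5 chips. Compound (50, […], 12.5, 6.25, 3.125, 1.5625 µM) was injected for 2 min, followed by a 10-min PBST wash and regeneration with 2 mM NaOH for 30 s. Runs were at 25 °C with 2 µl/s flow, using a blank HA-free reference channel. KD was obtained from kinetic fitting.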"}, "[8]": {"target": "Hemagglutinin (Influenza A virus (A/Puerto Rico/8/1934(H1N1)), UniProt P03452)", "sequence (P03452 whole entry)": "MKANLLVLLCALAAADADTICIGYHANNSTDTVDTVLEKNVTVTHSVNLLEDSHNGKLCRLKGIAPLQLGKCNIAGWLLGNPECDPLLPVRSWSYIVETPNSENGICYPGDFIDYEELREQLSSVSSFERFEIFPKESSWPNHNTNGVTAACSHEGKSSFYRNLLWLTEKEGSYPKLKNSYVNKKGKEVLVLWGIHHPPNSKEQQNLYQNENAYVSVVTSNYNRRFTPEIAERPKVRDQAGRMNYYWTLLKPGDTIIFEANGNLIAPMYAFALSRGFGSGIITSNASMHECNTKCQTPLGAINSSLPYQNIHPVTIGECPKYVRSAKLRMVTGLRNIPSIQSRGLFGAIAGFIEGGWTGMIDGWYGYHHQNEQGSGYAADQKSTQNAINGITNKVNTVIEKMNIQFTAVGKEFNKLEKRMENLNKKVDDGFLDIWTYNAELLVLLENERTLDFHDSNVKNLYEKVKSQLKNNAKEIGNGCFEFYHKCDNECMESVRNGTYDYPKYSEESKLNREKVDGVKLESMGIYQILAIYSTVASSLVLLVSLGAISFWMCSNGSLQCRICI", "test": "Binding affinity to Influenza A virus (A/Puerto Rico/8/1934(H1N1)) Hemagglutinin at 1.5625 to 50 uM by SPR assay", "procedure,_shortened": "as §2"}}, "note": "The source made the active and inactive calls. No cut-off for these calls is given here."}
{"molecule": "CCOC(=O)C1=C[C@@H](OC(CC)CC)[C@H](NC(C)=O)[C@@H](N)C1", "note": "[OSELTAMIVIR]", "values": [{"measurement": "Activity", "setting": "Influenza A virus [1]", "value": "Active"}, {"measurement": "Activity", "setting": "Influenza A virus [2]", "value": "Active"}, {"measurement": "survival at 10 mg/kg/day", "setting": "Influenza A virus [3]", "value": 100, "unit": "%"}]}
{"molecule": "CC(=O)c1cc(C)c(O)c(Cc2c(Cc3c(O)c(C)cc(C(C)=O)c3O)n(Cc3c(O)c(C)cc(C(C)=O)c3O)c3cccc(Br)c23)c1O", "values": [{"measurement": "IC50", "setting": "Influenza A virus [4]", "value": "> 100", "unit": "µM"}]}
{"molecule": "CC(=O)c1cc(C)c(O)c(Cc2[nH]c3ccc(C)cc3c2Cc2c(O)c(C)cc(C(C)=O)c2O)c1O", "values": [{"measurement": "Ratio CC50/IC50", "setting": "[5]", "value": 17.1}, {"measurement": "CC50 at 48 h", "setting": "[6]", "value": 681, "unit": "µM"}, {"measurement": "IC50", "setting": "Influenza A virus [4]", "value": 39.8, "unit": "µM"}]}
{"molecule": "CC(=O)c1cc(C)c(O)c(Cc2[nH]c3cccc(Br)c3c2Cc2c(O)c(C)cc(C(C)=O)c2O)c1O", "values": [{"measurement": "IC50", "setting": "Influenza A virus [4]", "value": "> 100", "unit": "µM"}]}
{"molecule": "CC(=O)c1cc(C)c(O)c(CNc2cc(C(F)(F)F)cc(C(F)(F)F)c2)c1O", "values": [{"measurement": "IC50", "setting": "Influenza A virus [4]", "value": "> 100", "unit": "µM"}]}
{"molecule": "CC(=O)NC1[C@H]([C@H](O)[C@H](O)CO)O[C@@](O[C@H]2[C@@H](O)[C@@H](CO)O[C@@H](O[C@@H]([C@H](O)[C@@H](O)C=O)[C@H](O)CO)[C@@H]2O)(C(=O)O)C[C@@H]1O", "note": "(stereo not given in full)", "values": [{"measurement": "Activity", "setting": "[7]", "value": "Active"}, {"measurement": "Kd", "setting": "[8]; read-out: Kd", "value": 4.5, "unit": "µM"}]}
{"molecule": "CCOC(=O)c1c(CSc2ccccc2)n(C)c2cc(Br)c(O)c(CN(C)C)c12", "note": "[UMIFENOVIR]", "values": [{"measurement": "Ratio CC50/IC50", "setting": "[5]", "value": 10.4}, {"measurement": "Activity", "setting": "[7]", "value": "Active"}, {"measurement": "Kd", "setting": "[8]; read-out: Kd", "value": 11.1, "unit": "µM"}, {"measurement": "IC50", "setting": "Influenza A virus [4]", "value": 32.5, "unit": "µM"}]}
{"molecule": "CC(=O)c1cc(C)c(O)c(Cc2c[nH]c3ccccc23)c1O", "values": [{"measurement": "Kd", "setting": "[8]", "value": "Not Active"}]}
{"molecule": "CC(=O)c1cc(C)c(O)c(Cc2cn(Cc3c(O)c(C)cc(C(C)=O)c3O)c3cccc(Br)c23)c1O", "values": [{"measurement": "IC50", "setting": "Influenza A virus [4]", "value": "> 100", "unit": "µM"}]}
{"molecule": "CC(=O)c1cc(C)c(O)c(Cc2c(Cc3c(O)c(C)cc(C(C)=O)c3O)n(Cc3c(O)c(C)cc(C(C)=O)c3O)c3ccccc23)c1O", "values": [{"measurement": "IC50", "setting": "Influenza A virus [4]", "value": "> 100", "unit": "µM"}]}
{"molecule": "NC(=O)c1ncn([C@@H]2O[C@H](CO)[C@@H](O)[C@H]2O)n1", "note": "[RIBAVIRIN]", "values": [{"measurement": "Ratio CC50/IC50", "setting": "[5]", "value": 20.8}, {"measurement": "IC50", "setting": "Influenza A virus [4]", "value": 98.3, "unit": "µM"}]}
